# Bioassay records: PubChem BioAssay, The Scripps Research Institute Molecular Screening Center
# Rows were chosen to be rich in hits. Some 4.3% of all compounds tested hit in one or more screens of this group.
# TAAR1 antagonist – human TAAR1 antagonists, primary screen, Fluo-8 calcium fluorescence, CHO RD-HGA16 cells | AID 624466, 2012 | 1.5% of 360,000 active | Trace amine-associated receptor 1 (Homo sapiens), Q96RJ0 | inhibition, % at 3 µM | antagonist;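 active means inhibition above a per-plate cutoff, the mean inhibition of test compounds on that plate plus 3 SD, cut at about 49% in these data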;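 further: 0% = DMSO plus EC80 beta-PEA response and 100% = DMSO alone without agonist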
#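 Material: CHO RD-HGA16 cells bearing hTAAR1; compound dosing: one-point dosing, 3 µM nominal final; schedule: dye loading 75 min at 37 °C, then 30 min room temperature; measured by: calcium fluorescence with Fluo-8; control set: vehicle and agonist controls; replication: n of 1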
# CHO parental Ca – ATP-evoked calcium signal inhibitors, parental CHO, primary screen, counter-screen for OX1R antagonist project, cell-based, fluorescence, Fluo-8 calcium dye. 0.63% of 330,000 active. parental CHO-K1, ATP-induced calcium, Fluo-8 fluorescence. inhibition, % at 5.6 µM;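 active means inhibition above that plate's mean sample inhibition plus 3 SD, cut at about 26% in these data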;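 further: 0% = ATP-challenged DMSO wells and 100% = DMSO wells without ATP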
#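 Assay system: parental CHO cells; Read-out basis: percent inhibition of ATP-evoked calcium rise, normalized to controls; Benchmarks: ATP and no-ATP DMSO wells; Compound dosing: single nominal dose of 5.6 µM per compound; Signal: Fluo-8 calcium dye fluorescence; Also added: ATP as calcium-mobilizing challenge; Repeats: singlicate.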
# GalR3 antag – GalR3 antagonists in HEK293 cells, primary screen, cell-based, fluorescence readout | Galanin receptor type 3 (Homo sapiens), O60755 | HEK293 GalR3-CNG cAMP membrane potential fluorescence; galR3 body fused to GalR1 C-terminus | inhibition, % at 3 µM | 0.44% of 360,000 active;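 active means inhibition above the screen-wide average plus 3 SD, cut at about 13% in these data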;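 further: forskolin and galanin both at EC90 stimulate the cells; cAMP rise reported by CNG channel membrane potential dye signal; 0% = forskolin plus galanin with DMSO and 100% = forskolin alone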
# Target sequence (O60755 1-299 limits assumed): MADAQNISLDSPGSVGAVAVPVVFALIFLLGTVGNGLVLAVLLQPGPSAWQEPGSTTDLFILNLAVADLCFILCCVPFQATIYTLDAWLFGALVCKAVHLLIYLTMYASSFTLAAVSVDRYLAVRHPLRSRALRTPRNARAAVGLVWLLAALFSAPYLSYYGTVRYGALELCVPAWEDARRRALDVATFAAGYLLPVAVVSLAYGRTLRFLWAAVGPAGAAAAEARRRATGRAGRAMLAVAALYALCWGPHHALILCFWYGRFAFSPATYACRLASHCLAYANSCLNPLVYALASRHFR
# TAAR1 ag – human TAAR1 agonists, primary screen, Fluo-8 calcium fluorescence, CHO RD-HGA16 cells; 0.99% of 360,000 active; activation, % at 3 µM; vehicle wells 0%, saturating PEA agonist 100%; Trace amine-associated receptor 1 (Homo sapiens), Q96RJ0;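 active means activation above the mean activation of all test compounds in the run plus 3 SD, cut at about 38% in these data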
#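 Test system: RD-HGA16 (CHO) cells co-expressing Gα16 and hTAAR1 / Benchmarks: DMSO vehicle as 0%, PEA at EC100 as 100% / Repeats: no replicates (n 1) / Measure: % activation from peak over basal fluorescence ratio, DMSO-to-PEA scaled / Timing: 17-24 h plating, Fluo-8 75 min 37 °C, 30 min RT / Technique: kinetic Fluo-8 calcium fluorescence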
# OX1R antag-1 – antagonists of human orexin 1 receptor (OX1R); Orexin/Hypocretin receptor type 1 (Homo sapiens), O43613; OX1R-expressing cells, FRET antagonist read-out; inhibition, % at 6.6 µM; 1.8% of 330,000 active; in the data active means inhibition mostly above about 38%, no sharp cut-off; inactive means mostly below about 40%;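 further: 0% = agonist challenge alone and 100% = reference antagonist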
# Target sequence (O43613 whole entry, looked up): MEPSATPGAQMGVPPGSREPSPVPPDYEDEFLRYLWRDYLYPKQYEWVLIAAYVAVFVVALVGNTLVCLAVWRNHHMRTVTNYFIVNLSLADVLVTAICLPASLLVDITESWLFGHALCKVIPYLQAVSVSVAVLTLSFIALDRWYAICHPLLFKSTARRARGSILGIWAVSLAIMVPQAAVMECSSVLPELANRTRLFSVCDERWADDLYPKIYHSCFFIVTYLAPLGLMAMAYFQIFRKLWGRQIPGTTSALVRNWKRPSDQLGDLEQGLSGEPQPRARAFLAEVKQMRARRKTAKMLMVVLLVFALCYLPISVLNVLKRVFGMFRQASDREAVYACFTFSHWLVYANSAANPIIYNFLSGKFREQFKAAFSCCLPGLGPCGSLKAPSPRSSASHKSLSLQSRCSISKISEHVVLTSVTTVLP
# OX1R antag-2 – OX1R (HCRTR1) antagonists, primary screen, fluorescence, CHO/OX1R cells, Fluo-8 calcium, orexin A | Fluo-8 calcium fluorescence | inhibition, % at 5 µM | AID 434989, 2010 | 0.43% of 330,000 active;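 active means inhibition above its plate's threshold, mean inhibition of all tested compounds on the plate plus 3 SD, cut at about 37% in these data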;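 further: 0% = orexin A challenge wells and 100% = SB-334867-A antagonist wells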
# TAAR1 ag conf – human TAAR1 agonists, retest of hits, confirmation, Fluo-8 calcium fluorescence, CHO RD-HGA16 cells; shares compounds with TAAR1 ag; scaled: DMSO 0%, maximal phenethylamine 100%; activation, % at 3 µM; 82% of 2,400 active;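 active means activation above a cutoff set at the run's mean compound activation plus 3 SD, cut at about 39% in these data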
# Ga16 nonsel ag – nonselective calcium mobilization agonists, CHO-Ga16 cells, counter-screen for hTAAR1 agonist project, cell-based, fluorescence, CHO-Ga16 parental line | Fluo-8 calcium fluorescence; normalized to maximal ATP response, DMSO zero | shares compounds with TAAR1 ag | activation, % at 3 µM | 50% of 2,400 active;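 active means activation above the run cutoff, the mean activation over all tested wells plus 3 SD, cut at about 12% in these data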;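 further: 0% = DMSO wells and 100% = maximal ATP response on the peak over basal ratio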
# TAAR1 desensitize – TAAR1 desensitization by agonist hits, confirmation, counter-screen for TAAR1 agonist project, cell-based, fluorescence, tachyphylaxis | shares compounds with TAAR1 ag | AID 651951, 2012 | inhibition, % at 3 µM | 46% of 2,400 active | CHO RD-HGA16 hTAAR1, Fluo-8 calcium, beta-PEA response inhibition;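 active means inhibition above the run cutoff, the mean inhibition of all test compounds plus 3 SD, cut at about 49% in these data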;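 further: beta-PEA stimulus applied at its EC80; loss of beta-PEA calcium signal after compound pretreatment read as receptor desensitization; 0% = DMSO with beta-PEA at EC80 and 100% = DMSO alone without agonist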
# Ga16 antag count – inhibition of ATP-evoked calcium response in CHO-Ga16 cells, counter-screen for TAAR1 agonist project, cell-based, fluorescence; shares compounds with TAAR1 ag; CHO-Ga16 ATP-induced calcium, Fluo-8 fluorescence; inhibition, % at 3 µM; 39% of 2,400 active; AID 651952, 2012;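 active means inhibition above the plate's mean compound inhibition plus 3 SD, computed per plate, cut at about 22% in these data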;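 further: 0% = EC80 ATP with DMSO and 100% = DMSO wells without ATP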
# Active calls of the source: *; / = no result shown.
SMILES,TAAR1 antagonist,CHO parental Ca,GalR3 antag,TAAR1 ag,OX1R antag-1,OX1R antag-2,TAAR1 ag conf,Ga16 nonsel ag,TAAR1 desensitize,Ga16 antag count
CCc1ccc(OCC(=O)NNC(=S)NC(=O)C2CCCCC2)c(Br)c1,43,-5,2,80*,21,-4,78*,47*,62*,45*
CCc1cc(C(=O)Cc2cnn(-c3ccccc3)c2)c(O)cc1O,63*,0,1,49*,6,5,50*,48*,80*,52*
O=C(OCCOCCN=C1NS(=O)(=O)c2ccccc21)c1ccccc1Br,0,-1,-3,4,17,-10,/,/,/,/
C1CCC(C(CC2CCCCN2)C2CCCCC2)CC1 (configuration not stated),32,3,-5,40*,5,-9,58*,35*,24,21*
COc1ccc(C=NCC2OCCc3ccccc32)cc1OC (configuration not stated),/,-4,-7,/,6,-14,/,-1,/,7
CC(C)C[C@H](NC(=O)c1[nH]cnc1C(=O)Nc1ccc(CNC(=O)OC(C)(C)C)cc1)C(=O)OC(C)(C)C,27,-32,0,5,9,-27,/,/,/,/
O=C(Nc1ccncc1)c1ccc(Cl)c(Cl)c1,1,-5,-10,56*,2,2,42*,19*,8,6
CCN(CC)S(=O)(=O)c1ccc2c3c(cccc13)C(=O)N2,-22,-1,3,0,25,-5,/,/,/,/
Cc1ccc(NCCCn2ccc(NC(=O)OCc3ccccc3)nc2=O)cc1C,-9,/,-2,0,/,/,/,/,/,/
O=C(Nc1ccccc1)Nc1nncs1,/,-11,10,/,-4,-11,/,3,/,7
COC(=O)[C@@]12C[C@@H](CC(=O)NCCc3ccccc3OC)C(=O)N(Cc3ccc4c(c3)OCO4)C1=CCC(C)(C)C2,51*,/,-5,61*,/,/,100*,0,58*,-1
Cc1ccc2c(CN(C)Cc3cccc(Cl)c3)cc(=O)oc2c1C,16,-9,-12,2,1,-12,/,/,/,/
OC(c1ccccc1)(c1ccccc1)C1CCN(CCCOc2cc(F)cc(F)c2)CC1,33,/,-6,49*,/,/,35,32*,49*,46*
COc1ccc(Cn2c(SCc3ccccc3C)nc3cc(OC)c(OC)cc3c2=N)cc1,9,-3,-5,52*,7,-1,71*,31*,47,34*
NC(Cc1ccc(Cl)cc1)c1csc(NC(=O)NCCc2ccccc2)n1 (configuration not stated),68*,/,-8,75*,/,/,60*,30*,63*,51*
O=S(=O)(NCCCCCNS(=O)(=O)c1c(F)cccc1F)c1ccc2c(c1)OCCO2,15,-8,-5,5,16,-7,/,/,/,/
Cc1cccc(C(=O)NC(=S)N2CCc3ccccc3C2)c1,18,-13,-4,62*,12,-14,65*,3,32,7
O=C(O)c1ccccc1-c1ccc(/C=C/c2cc(C(F)(F)F)[nH]c(=O)n2)o1,33,/,-2,237*,/,/,69*,117*,25,28*
CCn1c(=O)c2sccc2n(Cc2cccc(C)c2)c1=O,-40,-11,-7,-1,3,-25,/,/,/,/
C[C@H](O)[C@@H]1C(=O)N2CCc3c([nH]c4ccccc34)[C@@H]2C[C@@H]1N(C)Cc1ccc(Cl)cc1,-18,/,-5,2,/,/,/,/,/,/
CC1(C)CCC(=O)N2CC[C@H]3C[C@H](OC(=O)Nc4ccccc4)C[C@@H]1[C@H]32,10,-19,-5,58*,20,-25,52*,5,16,10
CN1C(C(=O)NCCc2cccs2)CC2Cn3c(nc4ccccc43)C21 (configuration not stated),/,-13,-7,/,40,-12,/,0,/,2
O=C(Cc1ccccc1)NN1CCCCC1,-5,-8,-9,-1,18,-18,/,/,/,/
CCOC(=O)N[C@H](C(=O)N1CCC[C@H]1C(=O)NCCc1ccccc1Cl)c1ccccc1,64*,/,-4,69*,/,/,85*,2,83*,6
Cc1onc(-c2ccccc2)c1C(=O)NC(=S)NNC(=O)c1ccncc1,-2,-7,0,0,10,8,/,/,/,/
SMILES,TAAR1 antagonist,CHO parental Ca,GalR3 antag,TAAR1 ag,OX1R antag-1,OX1R antag-2,TAAR1 ag conf,Ga16 nonsel ag,TAAR1 desensitize,Ga16 antag count
CCOC(=O)c1ccc(NC(=O)C2CCN(S(=O)(=O)c3ccccc3)CC2)cc1,-7,5,/,2,9,-13,/,/,/,/
COc1cccc([C@@H]2CC=C(C(=O)O)[C@H](c3ccccc3)N2S(=O)(=O)c2ccc(C)cc2)c1,8,-14,-7,10,24,-19,/,/,/,/
O=c1[nH]c(CN(CCc2ccccc2)S(=O)(=O)c2ccc(Cl)cc2)nc2ccccc12,73*,-23,-3,79*,13,-36,90*,14*,95*,24*
Cc1cc(N2CCCC2)c(F)cc1/C=C\[N+](=O)[O-],81*,/,-3,193*,/,/,61*,68*,60*,70*
COc1cccc(Nc2nc(C(N)Cc3ccc(C(F)(F)F)cc3)cs2)n1 (configuration not stated),28,/,-7,60*,/,/,52*,38*,54*,59*
COc1ccc(NC(=O)c2cc(C3CCCCN3C(=O)OCCF)on2)c(C)c1 (configuration not stated),-11,/,-8,1,/,/,/,/,/,/
COc1cc(CN2CCC(C(=O)NC(c3ccc(F)cc3)c3ccc4ccccc4n3)CC2)cc(OC)c1 (configuration not stated),-7,/,-4,14,/,/,/,/,/,/
